Laboratory results taken from ChEMBL document CHEMBL1641514, “Drug metabolism-based design, synthesis, and bioactivities of 1-(2,6-dimethylphenoxy)-2-(3,4-dimethoxyphenylethylamino)propane hydrochloride (DDPH) analogs as α₁-adrenoceptors antagonists” (Bioorg Med Chem, 2011).

Tests used:
Rattus norvegicus [1] = assay: Antihypertensive activity in Sprague-Dawley rat assessed as time duration of hypotensive response at 5 mg/kg, iv
Rattus norvegicus [2] = assay: Antihypertensive activity in Sprague-Dawley rat assessed as change in diastolic arterial pressure at 5 mg/kg, iv
Rattus norvegicus [3] = assay: Antihypertensive activity in Sprague-Dawley rat assessed as change in heart rate at 5 mg/kg, iv
Rattus norvegicus [4] = assay: Antihypertensive activity in Sprague-Dawley rat assessed as change in mean arterial pressure at 5 mg/kg, iv
Rattus norvegicus [5] = assay: Antihypertensive activity in Sprague-Dawley rat assessed as change in systolic arterial pressure at 5 mg/kg, iv
[6] = molecular target: T1, Adrenergic receptor alpha-1 (Rattus norvegicus, UniProt P15823+P23944+P43140); assay: Antagonist activity at alpha1 adrenergic receptor in Sprague-Dawley rat anococcygeus smooth muscle assessed as inhibition of phenylepinephrine-induced muscle contraction treated 20 mins before phenylepinephrine challenge; format: functional
T1 sequence (P15823 whole entry): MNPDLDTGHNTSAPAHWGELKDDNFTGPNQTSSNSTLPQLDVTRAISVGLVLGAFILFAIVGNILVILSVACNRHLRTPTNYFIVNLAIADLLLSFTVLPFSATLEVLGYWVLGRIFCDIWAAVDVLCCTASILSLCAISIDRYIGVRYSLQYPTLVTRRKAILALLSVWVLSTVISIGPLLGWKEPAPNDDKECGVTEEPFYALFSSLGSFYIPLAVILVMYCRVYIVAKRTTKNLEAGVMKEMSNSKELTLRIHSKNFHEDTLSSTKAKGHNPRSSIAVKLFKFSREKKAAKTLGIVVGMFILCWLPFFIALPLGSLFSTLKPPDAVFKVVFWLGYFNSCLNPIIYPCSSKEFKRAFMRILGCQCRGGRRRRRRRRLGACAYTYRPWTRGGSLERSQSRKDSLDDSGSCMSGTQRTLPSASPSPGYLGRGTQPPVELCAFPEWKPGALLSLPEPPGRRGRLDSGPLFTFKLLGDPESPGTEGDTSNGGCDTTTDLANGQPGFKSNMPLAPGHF
T1 sequence (P23944 whole entry): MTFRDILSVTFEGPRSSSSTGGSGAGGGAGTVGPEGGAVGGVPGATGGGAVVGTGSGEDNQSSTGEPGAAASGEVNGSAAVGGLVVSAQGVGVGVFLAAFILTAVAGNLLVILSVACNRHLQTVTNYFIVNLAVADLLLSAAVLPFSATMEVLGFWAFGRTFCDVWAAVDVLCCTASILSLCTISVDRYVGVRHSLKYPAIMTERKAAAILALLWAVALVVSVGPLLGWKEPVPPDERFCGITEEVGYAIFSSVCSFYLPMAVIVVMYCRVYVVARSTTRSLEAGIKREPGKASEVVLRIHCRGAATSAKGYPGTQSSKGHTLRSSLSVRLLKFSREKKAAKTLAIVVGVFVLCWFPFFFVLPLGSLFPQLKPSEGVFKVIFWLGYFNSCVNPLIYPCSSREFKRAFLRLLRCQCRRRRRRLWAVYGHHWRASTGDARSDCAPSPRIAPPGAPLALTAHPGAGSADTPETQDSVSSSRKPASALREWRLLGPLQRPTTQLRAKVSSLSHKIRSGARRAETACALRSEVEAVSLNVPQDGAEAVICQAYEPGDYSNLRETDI
T1 sequence (P43140 whole entry): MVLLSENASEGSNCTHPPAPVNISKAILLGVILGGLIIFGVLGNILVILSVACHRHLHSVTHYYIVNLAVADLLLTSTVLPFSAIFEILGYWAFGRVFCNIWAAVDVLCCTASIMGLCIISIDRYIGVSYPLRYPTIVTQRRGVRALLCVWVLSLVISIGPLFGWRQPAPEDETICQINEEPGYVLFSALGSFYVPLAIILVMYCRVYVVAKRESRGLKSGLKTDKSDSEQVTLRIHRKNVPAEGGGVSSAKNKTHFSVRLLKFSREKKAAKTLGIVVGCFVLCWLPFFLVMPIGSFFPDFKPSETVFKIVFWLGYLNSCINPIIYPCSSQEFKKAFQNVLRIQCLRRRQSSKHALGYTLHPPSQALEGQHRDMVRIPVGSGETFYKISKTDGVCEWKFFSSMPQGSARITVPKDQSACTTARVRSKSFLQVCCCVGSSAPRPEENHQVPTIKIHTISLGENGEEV
How it was run: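 Male Sprague–Dawley rats (300–350 g) killed by cervical dislocation. Anococcygeus muscle mounted in a 20 mL bath of Krebs solution (pH 7.4), 37 °C, gassed with 5% CO₂/95% O₂. Resting tension 1.0 g. Equilibrated 1 h with Krebs renewal every 20 min. Cocaine, hydrocortisone and propranolol then added. pA₂ read out.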

How did the Time (Rattus norvegicus [1]) turn out when `COc1ccc(CCNC(C)COc2c(C)cc(C#N)cc2C)cc1O.Cl` (configuration not stated) was run?
The Time was 4 min.

What about the Activity (Rattus norvegicus [2]) of the same compound?
The Activity was -14.2%.

What about the Activity (Rattus norvegicus [3]) of the same compound?
The Activity was -6.4%.

And the Activity (Rattus norvegicus [4])?
Its Activity is -11%.

And the Activity (Rattus norvegicus [5])?
The Activity was -8.2%.

And the pA2 [6]?
Its pA2 is 5.61.

For `COc1cc(CCNC(C)COc2c(C)cc(Cl)cc2C)ccc1O.Cl` (configuration not stated), which Time (Rattus norvegicus [1]) is on record?
The Time was 61 min.

What about the Activity (Rattus norvegicus [2]) of the same compound?
Its Activity is -25.1%.

And the Activity (Rattus norvegicus [3])?
The Activity was -6.6%.

What about the Activity (Rattus norvegicus [4]) of the same compound?
Its Activity is -20.2%.

And the Activity (Rattus norvegicus [5])?
The Activity was -12.1%.

What about the pA2 [6] of the same compound?
Its pA2 is 8.6.

With `COc1ccc(CCNC(C)COc2c(C)cc(Cl)cc2C)cc1OC.Cl` (configuration not stated) as the compound, how does the Time (Rattus norvegicus [1]) read?
The Time was 34 min.

And the Activity (Rattus norvegicus [2])?
Its Activity is -18.5%.

And the Activity (Rattus norvegicus [3])?
The Activity was -8.78%.

And the Activity (Rattus norvegicus [4])?
Its Activity is -15.9%.

And the Activity (Rattus norvegicus [5])?
Its Activity is -13.3%.

What about the pA2 [6] of the same compound?
The pA2 was 8.18.

How did the Time (Rattus norvegicus [1]) turn out when `COc1ccc(CCNC(C)COc2c(C)cc(Br)cc2C)cc1OC.Cl` (configuration not stated) was run?
The Time was 12 min.

And the Activity (Rattus norvegicus [2])?
Its Activity is -7.8%.

And the Activity (Rattus norvegicus [3])?
The Activity was -8.3%.

And the Activity (Rattus norvegicus [4])?
The Activity was -8.5%.

What about the Activity (Rattus norvegicus [5]) of the same compound?
Its Activity is -9.2%.

And the pA2 [6]?
The pA2 was 6.93.

With `COc1cc(CCNC(C)COc2c(C)cc(Br)cc2C)ccc1O.Cl` (configuration not stated) as the compound, how does the Time (Rattus norvegicus [1]) read?
The Time was 23 min.

And the Activity (Rattus norvegicus [2])?
Its Activity is -19.1%.

And the Activity (Rattus norvegicus [3])?
Its Activity is -1.7%.

What about the Activity (Rattus norvegicus [4]) of the same compound?
The Activity was -15.5%.

What about the Activity (Rattus norvegicus [5]) of the same compound?
The Activity was -7.6%.

What about the pA2 [6] of the same compound?
The pA2 was 9.94.

Which Time (Rattus norvegicus [1]) does the source give for `COc1ccc(CCNC(C)COc2c(C)cc(Br)cc2C)cc1O.Cl` (configuration not stated) here?
Its Time is 4 min.

What about the Activity (Rattus norvegicus [2]) of the same compound?
Its Activity is -12.8%.

And the Activity (Rattus norvegicus [3])?
The Activity was -2.3%.

And the Activity (Rattus norvegicus [4])?
Its Activity is -7.5%.

And the Activity (Rattus norvegicus [5])?
The Activity was -3.5%.

And the pA2 [6]?
Its pA2 is 7.02.

With `COc1ccc(CCNC(C)COc2c(C)ccc(C)c2C)cc1OC.Cl` (configuration not stated) as the compound, how does the Time (Rattus norvegicus [1]) read?
The Time was 57 min.

What about the Activity (Rattus norvegicus [2]) of the same compound?
Its Activity is -34.2%.

And the Activity (Rattus norvegicus [3])?
Its Activity is -16.6%.

And the Activity (Rattus norvegicus [4])?
The Activity was -27.1%.

And the Activity (Rattus norvegicus [5])?
The Activity was -17.4%.

What about the pA2 [6] of the same compound?
Its pA2 is 7.71.

Which results are given for `COc1cc(CCNC(C)COc2c(C)ccc(C)c2C)ccc1O.Cl` (configuration not stated)?
Time (Rattus norvegicus [1]): 80 min; Activity (Rattus norvegicus [2]): -20.5%; Activity (Rattus norvegicus [3]): -0.96%; Activity (Rattus norvegicus [4]): -14.6%; Activity (Rattus norvegicus [5]): -7.9%; pA2 [6]: 8.02

What does the source list for `COc1cc(CCNC(C)COc2c(C)cc(C)cc2C)ccc1O.Cl` (configuration not stated)?
Time (Rattus norvegicus [1]): 205 min; Activity (Rattus norvegicus [2]): -48.99%; Activity (Rattus norvegicus [3]): -23.52%; Activity (Rattus norvegicus [4]): -45.92%; Activity (Rattus norvegicus [5]): -36.45%; pA2 [6]: 8.86

`COc1ccc(CCNC(C)COc2c(C)cc(C)cc2C)cc1OC.Cl` (configuration not stated) was tested. Which Time (Rattus norvegicus [1]) did it give?
The Time was 33 min.

What about the Activity (Rattus norvegicus [2]) of the same compound?
The Activity was -28.23%.

And the Activity (Rattus norvegicus [3])?
Its Activity is -16.3%.

What about the Activity (Rattus norvegicus [4]) of the same compound?
Its Activity is -27.86%.

And the Activity (Rattus norvegicus [5])?
Its Activity is -19.03%.

What about the pA2 [6] of the same compound?
Its pA2 is 7.25.

How did the Time (Rattus norvegicus [1]) turn out when `COc1cc(CCNC(C)COc2c(C)cc(C#N)cc2C)ccc1O.Cl` (configuration not stated) was run?
Its Time is 6 min.

And the Activity (Rattus norvegicus [2])?
Its Activity is -29.61%.

What about the Activity (Rattus norvegicus [3]) of the same compound?
Its Activity is -2.33%.

What about the Activity (Rattus norvegicus [4]) of the same compound?
The Activity was -24.9%.

What about the Activity (Rattus norvegicus [5]) of the same compound?
The Activity was -17.3%.

And the pA2 [6]?
Its pA2 is 6.65.

With `COc1ccc(CCNC(C)COc2c(C)cccc2C)cc1OC.Cl` (configuration not stated) as the compound, how does the Time (Rattus norvegicus [1]) read?
Its Time is 120 min.

What about the Activity (Rattus norvegicus [2]) of the same compound?
The Activity was -26%.

What about the Activity (Rattus norvegicus [3]) of the same compound?
The Activity was -16.04%.

What about the Activity (Rattus norvegicus [4]) of the same compound?
The Activity was -30.4%.

What about the Activity (Rattus norvegicus [5]) of the same compound?
The Activity was -19.79%.

And the pA2 [6]?
Its pA2 is 8.07.
